Drawing on ChEMBL document CHEMBL1151252, “New lamellarin alkaloids from the Indian ascidian Didemnum obscurum and their antioxidant properties” (J Nat Prod, 2004), this text covers IC50 and Ratio IC50 for three compounds.

Assay [1] concerns Radical scavenging activity. As to the kind of experiment: Antioxidant activity assessed as DPPH radical scavenging activity by HPLC. The assay is classed as functional. The method in brief:
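In the HPLC DPPH assay, test material in methanol or DMSO is mixed 1:1 with methanolic DPPH (final 250 μM) and held in the dark for 20 min at room temperature, then filtered and run on reversed-phase HPLC with diode-array detection. IC50 is obtained by linear regression over at least five concentrations, each in triplicate.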

A short description of assay [2]: DPPH radical scavenging activity assessed as ratio of IC50 for trolox to IC50 for test compound. The assay is classed as functional. The method in brief:
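TEAC is the ratio of Trolox IC50 to sample IC50. Both come from the same HPLC DPPH scavenging assay: 250 μM final DPPH, 20 min in the dark at room temperature, reversed-phase HPLC with diode-array detection. Each IC50 is derived by linear regression from at least five concentrations in triplicate.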
In general terms: Loss of DPPH colour is used to gauge radical scavenging.

With `CC(C)(Sc1cc(C(C)(C)C)c(O)c(C(C)(C)C)c1)Sc1cc(C(C)(C)C)c(O)c(C(C)(C)C)c1` [PROBUCOL], the IC50 in assay [1] amounted to 52.7 µM. Further, the Ratio IC50 in assay [2] worked out at 1.29.
Regarding `Cc1c(C)c2c(c(C)c1O)CC[C@@](C)(CCC[C@H](C)CCC[C@H](C)CCCC(C)C)O2` [ALPHA-TOCOPHEROL], the IC50 in assay [1] turned out to be 63.6 µM. Besides, in assay [2], the Ratio IC50 was 1.07.
For `Cc1c(C)c2c(c(C)c1O)CCC(C)(C(=O)O)O2` (stereo unspecified) [TROLOX], the 50% inhibitory concentration (IC50) in assay [1] was found to be 67.8 µM. Further, the Ratio IC50 in assay [2] stood at 1.

The term IC50 denotes the concentration needed to halve the response being measured.
